Measurements: ChEMBL document CHEMBL1177716, “Kinesin spindle protein (KSP) inhibitors with 2,3-fused indole scaffolds” (J Med Chem, 2010)
pIC50: −log10 of the molar value. Active and inactive are the calls of the source. The calls are words filed in the database; no cut-off is given here.

How the values were obtained:
[1] = target: T1, Kinesin-like protein KIF11 (Homo sapiens, UniProt P52732); test: Inhibition of human C-terminally His6-tagged microtubule-activated KSP motor domain ATPase activity after 30 mins by luciferase-derived luminescence assay
T1 sequence (P52732 whole entry): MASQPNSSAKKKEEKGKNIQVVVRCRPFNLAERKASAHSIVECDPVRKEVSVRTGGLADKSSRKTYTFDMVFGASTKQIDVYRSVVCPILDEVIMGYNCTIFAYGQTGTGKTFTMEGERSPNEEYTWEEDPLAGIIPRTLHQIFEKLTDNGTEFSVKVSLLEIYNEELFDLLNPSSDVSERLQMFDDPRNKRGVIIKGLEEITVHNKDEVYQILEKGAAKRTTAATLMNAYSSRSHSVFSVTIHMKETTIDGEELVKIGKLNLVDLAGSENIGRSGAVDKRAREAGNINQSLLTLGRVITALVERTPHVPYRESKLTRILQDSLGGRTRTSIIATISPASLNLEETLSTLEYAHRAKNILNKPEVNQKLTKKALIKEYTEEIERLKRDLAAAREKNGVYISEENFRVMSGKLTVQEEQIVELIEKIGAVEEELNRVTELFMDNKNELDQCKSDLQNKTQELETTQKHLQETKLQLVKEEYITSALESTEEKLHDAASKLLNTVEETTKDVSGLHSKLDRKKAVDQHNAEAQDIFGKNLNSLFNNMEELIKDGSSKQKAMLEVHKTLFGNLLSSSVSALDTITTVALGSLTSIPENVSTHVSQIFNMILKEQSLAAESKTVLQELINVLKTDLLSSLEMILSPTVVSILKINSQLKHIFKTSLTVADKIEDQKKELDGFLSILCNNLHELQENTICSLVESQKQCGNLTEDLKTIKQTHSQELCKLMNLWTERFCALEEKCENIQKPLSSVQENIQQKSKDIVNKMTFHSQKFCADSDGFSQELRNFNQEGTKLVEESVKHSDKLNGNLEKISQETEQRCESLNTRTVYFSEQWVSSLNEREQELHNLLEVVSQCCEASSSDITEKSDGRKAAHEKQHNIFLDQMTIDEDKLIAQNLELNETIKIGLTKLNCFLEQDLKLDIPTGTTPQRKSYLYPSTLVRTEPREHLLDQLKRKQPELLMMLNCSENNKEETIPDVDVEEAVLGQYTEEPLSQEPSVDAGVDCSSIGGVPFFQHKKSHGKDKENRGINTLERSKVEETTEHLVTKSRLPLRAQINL

HeLa [2] = test: Cytotoxicity against human HeLa cells at 60 uM after 48 hrs […]; type: functional
HeLa [3] = test: Cytotoxicity against human HeLa cells after 48 hrs […]; type: functional, cell-based; conditions: for pIC50: Homo sapiens, HeLa, 48 h
HeLa [4] = test: Cell cycle arrest in human HeLa cells assessed as accumulation at G2/M phase with incomplete chromosome condensation at 36 uM after 20 hrs by DAPI staining; type: functional, cell-based
HeLa [5] = test: Cell cycle arrest in human HeLa cells assessed as accumulation at M phase at 36 uM after 20 hrs by DAPI staining relative to taxol; type: functional; conditions: in the assay text read “at 32 uM” for “at 36 uM”
How it was run: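 HeLa cells were exposed to compound for 20 h and scored for M-phase arrest. Mitotic index was expressed as a percentage of the induction given by 0.1 μM taxol.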

Sus scrofa [6] = organism: Sus scrofa; test: Inhibition of pig brain topoisomerase 2-mediated supercoiled DNA relaxation after 20 mins by agarose gel electrophoresis analysis
How it was run: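 Supercoiled DNA was incubated with topo II, with or without test compound. Gel lanes included supercoiled DNA alone, DNA plus enzyme without compound, and DNA plus enzyme with AMSA as the reference inhibitor.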

Sus scrofa [7] = organism: Sus scrofa; test: Inhibition of pig brain topoisomerase 1-mediated supercoiled DNA relaxation after 20 mins by agarose gel electrophoresis analysis
How it was run: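 Supercoiled DNA was incubated with topo I, with or without test compound. Gel lanes included supercoiled DNA alone, DNA plus enzyme without compound, and DNA plus enzyme with camptothecin as the reference inhibitor.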

| SMILES | pIC50 [1] | inhibition at 60 µM (HeLa [2]) | pIC50 (HeLa [3]) | other results |
| --- | --- | --- | --- | --- |
| COC(=O)c1ccc2[nH]c3cc(C(C)(C)C)ccc3c2c1 | 6.41 | < 50% |  |  |
| Cc1ccc2c(c1)[nH]c1ccccc12 | 4.66 | < 50% |  |  |
| CC(C)(C)c1cccc2c1[nH]c1ccccc12 | 4.85 |  | 4.39 |  |
| O=Cc1ccc2[nH]c3ccccc3c2c1 | 4.77 | < 50% |  |  |
| CC(=O)c1ccc2[nH]c3cc(C)ccc3c2c1 | 5.80 |  | 4.29 |  |
| Cc1ccc2c(c1)[nH]c1ccc(C(F)(F)F)cc12 | 4.96 |  | 4.46 |  |
| COC(=O)c1ccc2c(c1)[nH]c1ccccc12 | 4.96 | < 50% |  |  |
| CC(C)(C)c1ccc2c(c1)[nH]c1ccc(C(=O)O)cc12 | 4.96 | < 50% |  |  |
| Cc1ccc2[nH]c3ccc(C(F)(F)F)cc3c2c1 | 5.06 | < 50% |  |  |
| c1ccc2c(c1)[nH]c1cc3c(cc12)CCCC3 | 4.60 | < 50% |  |  |
| Cn1c2ccccc2c2ccc(C(F)(F)F)cc21 | 5.25 | < 50% |  |  |
| c1ccc2c(c1)[nH]c1c3c(ccc12)CCCC3 | 5.80 |  | 4.52 |  |
| Cc1ccc2c(c1)[nH]c1ccc(F)cc12 | 5.12 | < 50% |  |  |
| O=Cc1ccc2c(c1)[nH]c1ccccc12 | 4.89 | < 50% |  |  |
| c1ccc2c(c1)ccc1c3ccccc3[nH]c21 | 5.34 | < 50% |  |  |
| CC(C)(C)c1ccc2[nH]c3ccccc3c2c1 | 6.62 |  | 5.19 | Activity (HeLa [4]): Active; Activity (HeLa [5]): 76% |
| CCCCN1C(=O)[C@@H]2Cc3c([nH]c4ccccc34)[C@@H](c3cccc(O)c3)N2C1=O | 5.15 |  | 5.07 |  |
| CCc1ccc2c(c1)[nH]c1ccccc12 | 5.55 | < 50% |  |  |
| FC(F)c1ccc2c(c1)[nH]c1ccccc12 | 6.06 |  | 4.34 |  |
| FC(F)(F)c1cccc2c1[nH]c1ccccc12 | 5.48 | < 50% |  |  |
| Cc1cccc2c1[nH]c1ccccc12 | 4.64 | < 50% |  |  |
| FC(F)(F)Oc1ccc2c(c1)[nH]c1ccccc12 | 6.29 |  | 4.54 |  |
| COc1ccc2c(c1)[nH]c1c(C)nccc12 |  |  |  | inhibition (Sus scrofa [6]): Active; inhibition (Sus scrofa [7]): Active |
| CC(C)c1ccc2c(c1)[nH]c1ccccc12 | 5.82 |  | 5.82 |  |
| CC(C)(C)c1ccc2c(c1)[nH]c1cc(C(F)(F)F)ccc12 | 5.85 | < 50% |  |  |
| CC(C)(C)Oc1ccc2c(c1)[nH]c1ccccc12 | 5.49 | < 50% |  | inhibition (INH) (HeLa [3]): <50% |
| Oc1ccc2c(c1)[nH]c1ccccc12 |  | < 50% |  |  |
